ChEMBL document CHEMBL1124528, “Tetrahydrothiadiazoloisoquinolines: synthesis and inhibition of phenylethanolamine-N-methyltransferase” (J Med Chem, 1989)

How the values were obtained:
[1] = system: Phenylethanolamine N-methyltransferase (rabbit); test: Ability to inhibit rabbit adrenal PNMT norepinephrine to epinephrine (E13), in vitro, at 10 e-6 M; conditions: Oryctolagus cuniculus
[2] = system: Phenylethanolamine N-methyltransferase (rabbit); test: Ability to inhibit rabbit adrenal PNMT norepinephrine to epinephrine (E13), in vitro, at 10 e-4 M compound concentration.; conditions: Oryctolagus cuniculus
[3] = system: Mus musculus; test: Minimum active dose that causes decrease in endogenous adrenal epinephrine/norepinephrine ratio, when administered perorally in mice; format: functional
Method in brief: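 Mice dosed orally b.i.d. (chronic administration), then adrenal E and NE content measured and the decrease in E/NE ratio determined. Minimum active dose is the lowest dose significant at p < 0.05 versus control by Student's t test.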

[4] = system: Rattus norvegicus; test: Ability to inhibit [3H]epinephrine biosynthesis was determined in the adrenal medulla of rats by administering 3 mg/kg of compound orally.; format: functional; conditions: po
[5] = system: Mus musculus; test: Maximum inactive dose that causes decrease in endogenous adrenal epinephrine/norepinephrine ratio, when administered perorally in mice
[6] = system: Phenylethanolamine N-methyltransferase (rabbit); test: Ability to inhibit rabbit adrenal phenylethanolamine N-methyl-transferase norepinephrine to epinephrine (E13), in vitro, at 10 e-6 M; conditions: Oryctolagus cuniculus
[7] = system: Mus musculus; test: Minimum active dose that causes decrease in endogenous epinephrine/norepinephrine ratio, when administered perorally in mice; format: functional
Method in brief: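 Mice given compound orally, b.i.d., as chronic dosing, then adrenal gland E and NE content measured to give the E/NE ratio. Minimum active dose is the lowest dose giving p < 0.05 vs control by Student's t test.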

| SMILES | inhibition [1] [%] | inhibition [2] [%] | inhibition [6] [%] | other results |
| --- | --- | --- | --- | --- |
| Oc1nc2c3c(ccc2[nH]1)CCNC3 | 1 | 4 |  |  |
| Cl.c1cc2snnc2c2c1CCNC2 |  |  |  | MAD [3]: 12.5 mg/kg; inhibition in vivo at 3 mg/kg [4]: 87%; MID [5]: 6.25 mg/kg |
| c1nc2c3c(ccc2[nH]1)CCNC3 |  |  | 0 |  |
| c1ccc2c3c(ccc2c1)CCNC3 |  |  | 14 |  |
| Oc1nc2c3c(ccc2s1)CCNC3 | 3 | 37 |  |  |
| c1cc2nnsc2c2c1CCNC2 |  |  | 91 |  |
| c1nc2ccc3c(c2s1)CNCC3 |  |  | 24 |  |
| Clc1cc2snnc2c2c1CCNC2 | 51 | 98 |  |  |
| Cl.Clc1ccc2c(c1Cl)CNCC2 |  |  |  | MAD [7]: 5 mg/kg; inhibition in vivo at 3 mg/kg [4]: 50%; MID [5]: 2.5 mg/kg |
| c1cc2[nH]nnc2c2c1CCNC2 |  |  | 20 |  |
| Nc1nc2ccc3c(c2s1)CNCC3 | 15 | 41 |  |  |
